Data reported in ChEMBL document CHEMBL1154198, “Chemical genetics of Plasmodium falciparum” (Nature, 2010).
pEC50: −log10 of the molar value.

Key:
[1] = tested on: Plasmodium falciparum; experiment: ST_JUDE: Cytotoxicity against Plasmodium falciparum K1; format: functional, organism-based
Procedure, shortened: (§1)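 Asexual P. falciparum grown in human erythrocytes, exposed to compounds for 72 h, and growth read as the DNA quantity in treated versus control cultures. Dose-response run at 12 concentrations from 10 μM to 5 nM.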

[2] = tested on: Plasmodium falciparum; experiment: ST_JUDE: Cytotoxicity against Plasmodium falciparum W2; format: functional, organism-based
[3] = ST_JUDE: Cytotoxicity using luciferase to measure ATP as an indicator of the viability of human Burkitt''s lymphoma lymphoblast cells (Raji); format: toxicity, cell-based
[4] = tested on: Plasmodium falciparum; experiment: ST_JUDE: Cytotoxicity against Plasmodium falciparum V1/S; format: functional, organism-based
[5] = ST_JUDE: Cytotoxicity using luciferase to measure ATP as an indicator of the viability of human foreskin fibroblast cells (BJ); format: toxicity, cell-based
[6] = tested on: Plasmodium falciparum; experiment: ST_JUDE: Cytotoxicity against Plasmodium falciparum SB-A6; format: functional, organism-based
[7] = ST_JUDE: Cytotoxicity using luciferase to measure ATP as an indicator of the viability of human epithelial embryonic kidney cells (HEK293); format: toxicity, cell-based
[8] = tested on: Plasmodium falciparum; experiment: ST_JUDE: Cytotoxicity against Plasmodium falciparum Dd2; format: functional, organism-based
[9] = tested on: Plasmodium falciparum; experiment: ST_JUDE: Cytotoxicity against Plasmodium falciparum 3D7; format: functional, organism-based; procedure, shortened: as §1
[10] = tested on: Leishmania major; experiment: ST_JUDE: Cytotoxicity using Alamar Blue to measure viability of Leishmania major; format: functional, organism-based
Procedure, shortened: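 L. major promastigotes; drug susceptibility read with Alamar Blue.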

[11] = tested on: Plasmodium falciparum; experiment: ST_JUDE: Plasmodium falciparum K1 EC50 (uM) as measured by SYBR green dye; format: functional, organism-based
[12] = ST_JUDE: Cytotoxicity using luciferase to measure ATP as an indicator of the viability of human epithelial hepatocellular carcinoma cells (HepG2); format: toxicity, cell-based
[13] = tested on: Trypanosoma brucei; experiment: ST_JUDE: Cytotoxicity using luciferase to measure ATP as an indicator of the viability of Trypanosoma brucei; format: functional, organism-based
[14] = tested on: Plasmodium falciparum; experiment: ST_JUDE: Plasmodium falciparum 3D7 EC50 (uM) as measured by SYBR green dye; format: functional, organism-based
[15] = tested on: Plasmodium falciparum; experiment: ST_JUDE: Cytotoxicity against Plasmodium falciparum D10 transfected with yeast DHOD; format: functional, organism-based
[16] = tested on: Toxoplasma gondii; experiment: ST_JUDE: Growth inhibition of to Toxoplasma gondii, in human U-2OS cells, as measured by luciferase.; format: functional, organism-based; conditions: RH, U2OS
Procedure, shortened: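 T. gondii parasites engineered to express luciferase; drug sensitivity read by luminescence.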

SMILES | pEC50 [11] | pEC50 [14] | pEC50 [1] | pEC50 [2] | pEC50 [3] | pEC50 [4] | pEC50 [5] | pEC50 [6] | pEC50 [7] | pEC50 [8] | pEC50 [9] | pEC50 [10] | pEC50 [12] | pEC50 [13] | pEC50 [15] | pEC50 [16]
CC(=O)N(C1=C(N(C)C)C(=O)c2ccccc2C1=O)c1ccc(F)cc1 | 6.84 | 7.16 | 7.82 | 7.11 | 6.55 | 7.92 | 5.42 | 7.53 | 5.12 | 7.90 | 7.92 | < 4.86 | 6.15 | 6.24 | 7.75 | 6.20
CCc1ccc(S(=O)(=O)NC2=C/C(=N\c3ccccc3)C(=O)c3ccccc32)cc1 | 6.33 | 6.25 | 6.56 | 6.32 | 5.58 | 6.39 | 5.25 | 6.47 | 5.28 | 6.24 | 6.55 | < 4.88 | 5.37 | 5.84 | 6.43 | < 4.77
CCOC(=O)C1(Cc2cccc(F)c2)CCN(Cc2ccccc2O)CC1 | 6.55 | 6.46 | 6.40 | 6.00 | < 4.28 | 5.90 | < 4.28 | 5.92 | < 4.28 | 6.17 | 5.92 | < 4.65 | < 4.28 | 4.60 | 5.85 | < 4.54
C[n+]1ccccc1/C=C/c1ccc([N+](=O)[O-])cc1 | 5.85 | 5.85 | 6.13 | 5.37 | < 4.47 | 6.07 | < 4.47 | 5.97 | < 4.47 | 5.98 | 6.09 | < 4.84 | < 4.47 | < 4.49 | 6.05 | < 4.73
CCCCOc1ccc(N(C(C)=O)C2=C(N3CCOCC3)C(=O)c3ccccc3C2=O)cc1 | 7.02 | 7.00 | 7.18 | 6.03 | 5.42 | 7.44 | < 4.51 | 7.54 | 4.96 | 6.31 | 7.15 | < 4.87 | 5.41 | 5.40 | 7.67 | < 4.77
CCN(C(C)=O)C1=C(N2CCOCC2)C(=O)c2ccccc2C1=O | 6.16 | 6.46 | 6.36 | < 5.08 | 5.56 | 6.29 | 5.05 | 6.21 | < 4.49 | 6.42 | 6.37 | < 4.86 | 5.49 | 5.25 | 6.33 | 5.49

The remaining molecules from weak to strong by pEC50 [11], led by results:

pEC50 [11] | pEC50 [14] | SMILES | pEC50 [1] | pEC50 [2] | pEC50 [3] | pEC50 [4] | pEC50 [5] | pEC50 [6] | pEC50 [7] | pEC50 [8] | pEC50 [9] | pEC50 [10] | pEC50 [12] | pEC50 [13] | pEC50 [15] | pEC50 [16]
5.88 | 6.04 | COc1ccc(C2CC(=O)C3=C(C2)NC(=O)CC3c2ccc(OC)c(OC)c2)cc1 (stereo not drawn) | 5.82 | 5.66 | < 4.34 | < 4.93 | < 4.34 | 5.63 | < 4.34 | 5.88 | 5.91 | < 4.71 | < 4.34 | < 4.36 | 5.78 | < 4.60
5.97 | 6.19 | CCCO/C(O)=C1\C(C)=NC2=C(C(=O)CC(c3ccc(OC)cc3)C2)C1c1ccc([N+](=O)[O-])cc1 (stereo not drawn) | 5.97 | < 4.93 | < 4.34 | 5.83 | < 4.34 | 5.99 | < 4.34 | 5.80 | 5.52 | < 4.71 | < 4.34 | 5.16 | 5.81 | < 4.61
6.08 | 6.28 | CCOc1cc(C2CC(=O)NC3=C2C(=O)CC(c2ccc(OC)cc2)C3)cc(Cl)c1O (stereo not drawn) | 5.98 | 6.20 | < 4.35 | 5.93 | < 4.35 | 5.91 | < 4.35 | 5.88 | 6.01 | < 4.72 | < 4.35 | < 4.37 | 5.93 | < 4.61
6.10 | 5.95 | CCN(CC)c1ccc(/C=C/c2ccc3ccc(OC)cc3[n+]2CC)cc1 | 6.38 | 6.52 | 6.31 | 6.38 | < 4.78 | 6.35 | < 4.78 | 6.64 | 6.37 | 8.62 | 5.72 | 6.36 | 6.51 | 5.38
6.41 | < 4.82 | CCOC(=O)C1=C(C)N=c2s/c(=C/c3ccccc3O)c(=O)n2C1c1ccccc1 (stereo not drawn) | 6.47 | 5.66 | < 4.44 | < 5.03 | < 4.44 | 6.29 | < 4.44 | 5.66 | 6.50 | < 4.80 | < 4.44 | 5.16 | 6.31 | < 4.70
6.41 | 6.24 | CCCO/C(O)=C1\C(C)=NC2=C(C(=O)CC(c3ccc(OC)c(OC)c3)C2)C1c1cccc(C)c1 (stereo not drawn) | 6.41 | 5.34 | < 4.35 | 6.20 | < 4.35 | 6.53 | < 4.35 | 5.87 | 6.14 | < 4.72 | 4.39 | 4.95 | 6.34 | < 4.61
7.29 | 7.30 | COc1ccc(NC(=O)C2c3ccccc3C(=O)N(CC(C)C)C2c2cccs2)cc1OC (stereo not drawn) | 6.96 | 7.30 | < 4.36 | 6.88 | < 4.36 | 7.05 | < 4.36 | 6.91 | 6.98 | < 4.73 | < 4.36 | 5.16 | 7.04 | < 4.62
